Data reported in ChEMBL document CHEMBL2057141, “Imidazolopiperazines: lead optimization of the second-generation antimalarial agents” (J Med Chem, 2012).

Experiments:
Plasmodium falciparum [1] = test: Antimalarial activity against Plasmodium falciparum 3D7 after 72 hrs by SYBR green fluorescence assay; type: functional, organism-based; conditions: 3D7, 72 h
Summary of the method: (§1)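 P. falciparum grown in O+ erythrocytes, screened in medium without human serum plus 0.5% Albumax II. Twelve-point half-log dilutions up to 10 μM final. 0.3% parasitemia, 2.5% hematocrit; 72 h at 37 °C under low-oxygen gas. Lysis buffer with SYBR Green added, 24 h at 25 °C, fluorescence read at 485/530 nm.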

Plasmodium falciparum [2] = test: Antimalarial activity against Plasmodium falciparum W2 after 72 hrs by SYBR green fluorescence assay; type: functional, organism-based; conditions: W2, 72 h; summary of the method: as §1
[3] = molecular target: Voltage-gated inwardly rectifying potassium channel KCNH2 (Homo sapiens, UniProt Q12809); test: Inhibition of human ERG channel expressed in CHO cells by patch clamp assay; type: cell-based
[4] = Permeability of the compound by PAMPA; type: ADME
Summary of the method: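 PAMPA in 96-well filter plates. Permeated compound quantified by UV absorbance at 260–290 nm. Reported as percentage absorbed.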

[5] = Apparent permeability across apical to basolateral side in human Caco2 cells by LC/MS analysis; type: ADME, cell-based; conditions: Caco-2
Summary of the method: (§2)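 Caco-2 monolayers in 96-well format. Compound measured in apical and basolateral chambers by LC/MS, giving Papp in the A–B and B–A directions. Values reported in cm/s × 10⁶.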

[6] = Apparent permeability across basolateral to apical side in human Caco2 cells by LC/MS analysis; type: ADME, cell-based; conditions: Caco-2; summary of the method: as §2
[7] = Volume of distribution in Balb/c mouse at 5 mg/kg, iv; type: ADME, organism-based; design: dose 5 mg/kg, route intravenous; conditions: in vivo
Summary of the method: (§3)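 Male Balb/c mice (n = 3 per group). Compound as a 2.5 mg/mL solution in PEG300/D5W 3:1, filtered. Given by lateral tail vein at 5 mg/kg (2 mL/kg) or orally at 20 mg/kg (8 mL/kg). Six serial 50 μL retro-orbital blood samples to 24 h, heparinized plasma. Plasma extracted with acetonitrile:methanol 3:1 with internal standard, LC-MS/MS. Noncompartmental analysis; F = AUCpo×dose_iv/AUCiv×dose_po.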

[8] = Clearance in Balb/c mouse plasma at 5 mg/kg, iv; type: ADME, organism-based; design: dose 5 mg/kg, route intravenous; summary of the method: as §3
[9] = Half life in Balb/c mouse at 5 mg/kg, iv; type: ADME, organism-based; design: dose 5 mg/kg, route intravenous; conditions: in vivo; summary of the method: as §3
Mus musculus [10] = test: AUC (0 to 24 hrs) in Balb/c mouse at 5 mg/kg, iv; type: ADME, organism-based, Plasma; design: time < 24 hr, dose 5 mg/kg, route intravenous; conditions: in vivo; summary of the method: as §3
[11] = Cmax in Balb/c mouse at 20 mg/kg, po; type: ADME, organism-based; design: dose 20 mg/kg, route oral; conditions: in vivo; summary of the method: as §3
[12] = Tmax in Balb/c mouse at 20 mg/kg, po; type: ADME, organism-based; design: dose 20 mg/kg, route oral; conditions: in vivo; summary of the method: as §3
[13] = Half life in Balb/c mouse at 20 mg/kg, po; type: ADME, organism-based; design: dose 20 mg/kg, route oral; conditions: in vivo; summary of the method: as §3
Mus musculus [14] = test: AUC (0 to 24 hrs) in Balb/c mouse at 20 mg/kg, po; type: ADME, organism-based, Plasma; design: time < 24 hr, dose 20 mg/kg, route oral; conditions: in vivo; summary of the method: as §3
Mus musculus [15] = test: Oral bioavailability in Balb/c mouse at 20 mg/kg; type: ADME, organism-based; conditions: in vivo; summary of the method: as §3
Plasmodium berghei [16] = test: Antimalarial activity against Plasmodium berghei ANKA expressing GFP infected in NMRI mouse assessed as reduction of parasite level in blood at 30 mg/kg, po administered 24 hrs post infection measured after 72 hrs post infection by flow cytometry; type: functional; design: scale not given: the % may be the effect or the level left
Summary of the method: (§4)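 Female NMRI mice (20–22 g, n=3) are infected i.v. with 2×10^7 P. berghei GFP ANKA-infected erythrocytes. Oral compound in 75% PEG300/25% D5W is given at 10 mL/kg, once at 24 h or daily at 24/48/72 h post-infection. Parasitemia is read by flow cytometry at 72 h (single dose) or 96 h (triple dose). Activity is % reduction of mean parasitemia versus untreated controls.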

Plasmodium berghei [17] = test: Antimalarial activity against Plasmodium berghei ANKA expressing GFP infected in NMRI mouse assessed as reduction of parasite level in blood at 100 mg/kg, po administered 24 hrs post infection measured after 72 hrs post infection by flow cytometry; type: functional; design: scale not given: the % may be the effect or the level left; summary of the method: as §4
Plasmodium berghei [18] = test: Antimalarial activity against Plasmodium berghei ANKA expressing GFP infected in NMRI mouse assessed as reduction of parasite level in blood at 30 mg/kg, po administered 24 hrs post infection qd for 3 days measured after 96 hrs post infection by flow cytometry; type: functional; design: scale not given: the % may be the effect or the level left; summary of the method: as §4
Plasmodium berghei [19] = test: Antimalarial activity against Plasmodium berghei ANKA expressing GFP infected in po dosed NMRI mouse assessed as reduction of parasite level in blood administered 24 hrs post infection measured after 72 hrs post infection by flow cytometry; type: functional
Plasmodium berghei [20] = test: Antimalarial activity against Plasmodium berghei ANKA expressing GFP infected in NMRI mouse assessed as increase of mouse survival at 30 mg/kg, po administered 24 hrs post infection (reference value: 6 to 7 days); type: functional
Plasmodium berghei [21] = test: Antimalarial activity against Plasmodium berghei ANKA expressing GFP infected in NMRI mouse assessed as increase of mouse survival at 100 mg/kg, po administered 24 hrs post infection (reference value: 6 to 7 days); type: functional
Plasmodium berghei [22] = test: Antimalarial activity against Plasmodium berghei ANKA expressing GFP infected in NMRI mouse assessed as increase of mouse survival at 30 mg/kg, po administered 24 hrs post infection qd for 3 days (reference value: 6 to 7 days); type: functional
[23] = Cmax in Wistar rat at 10 mg/kg, po; type: ADME, organism-based; design: dose 10 mg/kg, route oral; conditions: in vivo
Summary of the method: (§5)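 Rat snapshot PK: two Wistar rats dosed orally at 10 mg/kg, formulated at 2.5 mg/mL in 75% PEG300/25% D5W. Blood (100 μL) taken at 0.5, 1, 3 and 5 h post dose. Plasma pooled by sampling time, then analysed by LC-MS/MS.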

Rattus norvegicus = test: Dose normalized AUC (0 to 5 hrs) in Wistar rat at 10 mg/kg, po; type: ADME, organism-based; design: dose 10 mg/kg, route oral; conditions: in vivo; summary of the method: as §5
[24] = Cytotoxicity against human 293T cells; type: cell-based; conditions: HEK-293T cells
[25] = Cytotoxicity against mouse BA/F3 cells; type: cell-based; conditions: baf3
CHO = test: Cytotoxicity against CHO cells; type: cell-based, Cricetulus griseus; conditions: chinese hamster
[26] = Cytotoxicity against human Hep2 cells; type: cell-based; conditions: HEp-2 cells
[27] = Cytotoxicity against human HuH7 cells; type: cell-based; conditions: Huh-7 cells
[28] = Clearance in Wistar rat at 3 mg/kg, iv; type: ADME, organism-based; design: dose 3 mg/kg, route intravenous; conditions: in vivo
Summary of the method: (§6)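 Wistar rats, three per route. Dosed IV at 3 mg/kg or orally at 10, 30 or 100 mg/kg; the 100 mg/kg arm used a suspension, others a 2.5 mg/mL filtered 75% PEG300/25% D5W formulation. Six 100 μL blood samples serially per rat within 24 h. LC-MS/MS of plasma, noncompartmental parameters; F is dose-corrected AUCpo/AUCiv.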

[29] = Half life in Wistar rat at 3 mg/kg, iv; type: ADME, organism-based; design: dose 3 mg/kg, route intravenous; conditions: in vivo; summary of the method: as §6
[30] = AUC in Wistar rat at 3 mg/kg, iv; type: ADME, organism-based; design: dose 3 mg/kg, route intravenous; conditions: plasma; summary of the method: as §6
[31] = Cmax in Wistar rat at 30 mg/kg, po; type: ADME, organism-based; design: dose 30 mg/kg, route oral; conditions: in vivo; summary of the method: as §6
[32] = Tmax in Wistar rat at 10 mg/kg, po; type: ADME, organism-based; design: dose 10 mg/kg, route oral; conditions: in vivo
[33] = Tmax in Wistar rat at 30 mg/kg, po; type: ADME, organism-based; design: dose 30 mg/kg, route oral; conditions: in vivo; summary of the method: as §6
[34] = Tmax in Wistar rat at 100 mg/kg, po; type: ADME, organism-based; design: dose 100 mg/kg, route oral; conditions: in vivo; summary of the method: as §6
[35] = Half life in Wistar rat at 10 mg/kg, po; type: ADME, organism-based; design: dose 10 mg/kg, route oral; conditions: in vivo
[36] = Half life in Wistar rat at 30 mg/kg, po; type: ADME, organism-based; design: dose 30 mg/kg, route oral; conditions: in vivo; summary of the method: as §6
[37] = Half life in Wistar rat at 100 mg/kg, po; type: ADME, organism-based; design: dose 100 mg/kg, route oral; conditions: in vivo; summary of the method: as §6
[38] = AUC (all) in Wistar rat at 10 mg/kg, po; type: ADME, organism-based; design: dose 10 mg/kg, route oral; conditions: plasma; summary of the method: as §6
[39] = AUC (all) in Wistar rat at 30 mg/kg, po; type: ADME, organism-based; design: dose 30 mg/kg, route oral; conditions: plasma; summary of the method: as §6
[40] = AUC (all) in Wistar rat at 100 mg/kg, po; type: ADME, organism-based; design: dose 100 mg/kg, route oral; conditions: plasma; summary of the method: as §6
[41] = Oral bioavailability in Wistar rat at 10 mg/kg; type: ADME, organism-based; conditions: in vivo; summary of the method: as §6
[42] = Oral bioavailability in Wistar rat at 30 mg/kg; type: ADME, organism-based; conditions: in vivo; summary of the method: as §6
[43] = Oral bioavailability in Wistar rat at 100 mg/kg; type: ADME, organism-based; conditions: in vivo; summary of the method: as §6

Voltage-gated inwardly rectifying potassium channel KCNH2, sequence (Q12809 whole entry): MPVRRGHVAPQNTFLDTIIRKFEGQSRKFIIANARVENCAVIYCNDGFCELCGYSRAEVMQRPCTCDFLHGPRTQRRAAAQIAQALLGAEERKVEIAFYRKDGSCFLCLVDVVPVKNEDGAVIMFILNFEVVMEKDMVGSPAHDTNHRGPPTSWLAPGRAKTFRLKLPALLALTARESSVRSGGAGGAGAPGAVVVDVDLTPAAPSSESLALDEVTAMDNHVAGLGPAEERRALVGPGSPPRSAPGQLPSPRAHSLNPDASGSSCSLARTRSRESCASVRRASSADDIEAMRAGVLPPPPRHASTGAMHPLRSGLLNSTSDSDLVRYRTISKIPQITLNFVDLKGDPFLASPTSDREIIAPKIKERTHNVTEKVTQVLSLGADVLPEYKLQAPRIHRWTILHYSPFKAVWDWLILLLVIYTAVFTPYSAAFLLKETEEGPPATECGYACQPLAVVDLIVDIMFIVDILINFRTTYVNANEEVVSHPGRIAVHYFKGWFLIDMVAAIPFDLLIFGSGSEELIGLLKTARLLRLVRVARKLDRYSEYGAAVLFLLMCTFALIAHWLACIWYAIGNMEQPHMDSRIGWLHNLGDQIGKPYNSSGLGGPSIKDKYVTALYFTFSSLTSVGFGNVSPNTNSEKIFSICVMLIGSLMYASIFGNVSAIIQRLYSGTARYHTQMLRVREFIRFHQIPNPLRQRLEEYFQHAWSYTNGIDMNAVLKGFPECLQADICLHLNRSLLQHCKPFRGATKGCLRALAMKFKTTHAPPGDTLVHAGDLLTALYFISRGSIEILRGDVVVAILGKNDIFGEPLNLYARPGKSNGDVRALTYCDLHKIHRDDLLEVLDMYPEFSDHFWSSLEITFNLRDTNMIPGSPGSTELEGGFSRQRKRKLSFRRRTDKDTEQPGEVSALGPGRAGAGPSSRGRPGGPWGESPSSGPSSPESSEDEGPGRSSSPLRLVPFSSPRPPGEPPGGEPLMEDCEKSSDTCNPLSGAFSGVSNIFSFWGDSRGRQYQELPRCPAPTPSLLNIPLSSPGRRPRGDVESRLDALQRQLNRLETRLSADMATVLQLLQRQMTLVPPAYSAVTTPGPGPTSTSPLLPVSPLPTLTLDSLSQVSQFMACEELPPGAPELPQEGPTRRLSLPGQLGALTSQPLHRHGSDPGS

## CC1(C)c2nc(-c3ccc(F)cc3)c(Nc3ccc(F)cc3)n2CCN1C(=O)CN [GANAPLACIDE]
Plasmodium falciparum [1]
  EC50: 0.01 µM
Plasmodium falciparum [2]
  EC50: 0.006 µM
[3]
  IC50: 13.4 µM
[4]
  permeability: 51.8%
[5]
  Papp A→B: 1.26 ×10⁻⁶ cm/s
[6]
  Papp B→A: 2.99 ×10⁻⁶ cm/s
[7]
  Vd: 10.2 L/kg
[8]
  clearance: 49.2 mL/min/kg
[9]
  half-life: 2 h
Mus musculus [10]
  AUC: 4.119 µM·h
[11]
  Cmax: 1540 nM
[12]
  Tmax: 1 h
[13]
  half-life: 4.35 h
Mus musculus [14]
  AUC: 12.155 µM·h
Mus musculus [15]
  F: 74%
Plasmodium berghei [16]
  Activity: 99.5%
Plasmodium berghei [17]
  Activity: 99.4%
Plasmodium berghei [18]
  Activity: 99.8%
Plasmodium berghei [19]
  ED99: 2.2 mg/kg
Plasmodium berghei [20]
  Survival: 16.3 days
Plasmodium berghei [21]
  Survival: 14 days
Plasmodium berghei [22]
  Survival: 17.7 days
[23]; Wistar
  Cmax: 126 nM
[23]
  Cmax: 91 nM
Rattus norvegicus
  AUC/dose: 1.2 min.ug/ml/(mg/kg)
[24]
  CC50: > 12 µM
[25]
  CC50: > 12 µM
CHO
  CC50: > 12 µM
[26]
  CC50: > 12 µM
[27]
  CC50: > 12 µM
[28]
  clearance: 67.5 mL/min/kg
[29]
  half-life: 4.6 h
[30]
  AUC: 1.83 µM·h
[31]
  Cmax: 580 nM
[32]
  Tmax: 1.5 h
[33]
  Tmax: 4.3 h
[34]
  Tmax: 8 h
[35]
  half-life: 4.7 h
[36]
  half-life: 6.3 h
[37]
  half-life: 8.4 h
[38]
  AUC: 0.974 µM·h
[39]
  AUC: 7.34 µM·h
[40]
  AUC: 34.9 µM·h
[41]
  bioavailability: 20%
[42]
  bioavailability: 40%
[43]
  bioavailability: 57%
